# Laboratory results reported in ChEMBL document CHEMBL2439960, “Pharmacokinetics, metabolism, and in vivo efficacy of the antimalarial natural product bromophycolide A” (ACS Med Chem Lett, 2013).
# Assays:
# [1] = Drug metabolism in human liver S9 fraction at 10 uM after 24 hrs by LC-MS analysis; format: ADME, subcellular; conditions: read-out: Drug metabolism
# Method in brief: (§1)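 Compound incubated with human liver S9 or microsomal fractions for 24 h, extended from 4 h, with NADPH and with or without UDPGA. Loss of parent compound followed over time, sampled at 6 and 24 h. In vitro t1/2 and CLint calculated from the loss.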
# [2] = Drug metabolism in human liver S9 fraction at 10 uM after 24 hrs by LC-MS analysis in presence of UDPGA; format: ADME, subcellular; conditions: s9, 24 h; method in brief: as §1
# [3] = Metabolic stability in human liver microsomes assessed as compound remaining at 10 uM after 24 hrs by LC-MS analysis in presence of UDPGA; format: ADME, Microsome; conditions: read-out: Stability; method in brief: as §1
# Liver microsomes [4] = test: Metabolic stability in human liver microsomes assessed as formation of metabolite M5 at 10 uM by LC-MS analysis in presence of UDPGA; format: ADME, Microsome
# Method in brief: (§2)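 Reaction products from S9 or microsomal incubations with NADPH analysed by LC-MS. Runs without UDPGA were checked for hydroxylated (m/z 677) and doubly hydroxylated (m/z 693) species. Runs with UDPGA were checked for a glucuronide (m/z 837).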
# Mus musculus [5] = test: Drug absorption rate constant in BALB/c mouse at 23 mg/kg, ip after 1 to 24 hrs by LC-MS/MS analysis; format: ADME, organism-based; parameters: dose 23 mg/kg, route intraperitoneal; conditions: in vivo
# Method in brief: (§3)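 Healthy mice given one 23 mg/kg dose, IV or IP. Plasma concentrations plotted as mean ± SD, n=3. Kinetics fitted as a first-order elimination process.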
# [6] = Apparent volume of distribution in BALB/c mouse at 23 mg/kg, iv after 1 to 24 hrs by LC-MS/MS analysis; format: ADME, organism-based; parameters: dose 23 mg/kg, route intravenous; conditions: in vivo, read-out: Vd(app); method in brief: as §3
# [7] = Half life in human liver S9 fraction at 10 uM after 24 hrs by LC-MS analysis in presence of UDPGA; format: ADME, subcellular; conditions: s9, 24 h; method in brief: as §1
# Liver microsomes [8] = test: Metabolic stability in human liver microsomes assessed as formation of metabolite M2 at 10 uM by LC-MS analysis in presence of NADPH and absence of UDPGA; format: ADME, Microsome; method in brief: as §2
# Liver microsomes [9] = test: Metabolic stability in human liver microsomes at 10 uM after 4 hrs by LC-MS analysis; format: ADME, Microsome
# Method in brief: (§4)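 Initial incubations with the human liver S9 or microsomal fraction lasted 4 h.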
# Plasmodium falciparum [10] = test: Antiplasmodial activity against chloroquine-sensitive Plasmodium falciparum 3D7 infected in erythrocytes assessed as parasite growth inhibition after 72 hrs by SYBR green I staining-based fluorescence assay; format: functional, organism-based; conditions: 3D7, 72 h
# [11] = Metabolic stability in human liver S9 fraction assessed as formation of metabolite M4 at 10 uM by LC-MS analysis in presence of NADPH and absence of UDPGA; format: ADME, subcellular; conditions: s9, 10 µM; method in brief: as §2
# Liver [12] = test: Metabolic stability in human liver S9 fraction at 10 uM after 4 hrs by LC-MS analysis; format: ADME, subcellular; conditions: s9, 4 h; method in brief: as §4
# Liver microsomes [13] = test: Half life in human liver microsomes at 10 uM after 24 hrs by LC-MS analysis in presence of UDPGA; format: ADME, Microsome; method in brief: as §1
# [14] = Metabolic stability in human liver S9 fraction assessed as formation of metabolite M3 at 10 uM by LC-MS analysis in presence of NADPH and absence of UDPGA; format: ADME, subcellular; conditions: s9, 10 µM; method in brief: as §2
# [15] = Metabolic stability in human liver S9 fraction assessed as formation of metabolite M2 at 10 uM by LC-MS analysis in presence of NADPH and absence of UDPGA; format: ADME, subcellular; conditions: s9, 10 µM; method in brief: as §2
# [16] = Cmax in BALB/c mouse at 23 mg/kg, ip after 1 to 24 hrs by LC-MS/MS analysis; format: ADME, organism-based; parameters: dose 23 mg/kg, route intraperitoneal; conditions: in vivo; method in brief: as §3
# [17] = Plasma clearance in BALB/c mouse at 23 mg/kg, iv after 1 to 24 hrs by LC-MS/MS analysis; format: ADME, organism-based; parameters: dose 23 mg/kg, route intravenous; method in brief: as §3
# [18] = Drug metabolism in human liver microsomes at 10 uM after 24 hrs by LC-MS analysis in absence of UDPGA; format: ADME, Microsome; conditions: read-out: Drug metabolism; method in brief: as §1
# [19] = Elimination rate constant in BALB/c mouse at 23 mg/kg, iv after 1 to 24 hrs by LC-MS/MS analysis; format: ADME, organism-based; parameters: dose 23 mg/kg, route intravenous; conditions: in vivo; method in brief: as §3
# Liver microsomes [20] = test: Metabolic stability in human liver microsomes assessed as formation of metabolite M3 at 10 uM by LC-MS analysis in presence of NADPH and absence of UDPGA; format: ADME, Microsome; method in brief: as §2
# Liver microsomes [21] = test: Half life in human liver microsomes at 10 uM after 24 hrs by LC-MS analysis in absence of UDPGA; format: ADME, Microsome; method in brief: as §1
# [22] = Metabolic stability in human liver S9 fraction assessed as formation of metabolite M1 at 10 uM by LC-MS analysis in presence of NADPH and absence of UDPGA; format: ADME, subcellular; conditions: s9, 10 µM; method in brief: as §2
# Mus musculus [23] = test: Toxicity in Swiss Webster mouse at 5 to 10 mg/kg, ip qd administered on day 2 to 5; format: organism-based; parameters: dose 5-10 mg/kg, route intraperitoneal; conditions: in vivo
# [24] = Initial plasma concentration in BALB/c mouse at 23 mg/kg, iv after 1 to 24 hrs by LC-MS/MS analysis; format: ADME, organism-based; parameters: dose 23 mg/kg, route intravenous; method in brief: as §3
# [25] = Tmax in BALB/c mouse at 23 mg/kg, ip after 1 to 24 hrs by LC-MS/MS analysis; format: ADME, organism-based; parameters: dose 23 mg/kg, route intraperitoneal; conditions: in vivo; method in brief: as §3
# [26] = AUC in BALB/c mouse at 23 mg/kg, ip after 1 to 24 hrs by LC-MS/MS analysis; format: ADME, organism-based; parameters: dose 23 mg/kg, route intraperitoneal; conditions: plasma; method in brief: as §3
# [27] = Metabolic stability in human liver S9 fraction at 10 uM after 24 hrs by LC-MS analysis in absence of S9 enzyme and NADPH; format: ADME, subcellular; conditions: s9, 24 h
# Method in brief: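 Control incubations for the S9 metabolism assay run over 24 h, lacking either the enzyme or NADPH.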
# Liver [28] = test: Half life in human liver S9 fraction at 10 uM after 24 hrs by LC-MS analysis; format: ADME, subcellular; conditions: s9, 24 h; method in brief: as §1
# [29] = Half life in BALB/c mouse at 23 mg/kg, iv after 1 to 24 hrs by LC-MS/MS analysis; format: ADME, organism-based; parameters: dose 23 mg/kg, route intravenous; conditions: in vivo; method in brief: as §3
# Plasmodium falciparum [30] = test: Antiplasmodial activity against chloroquine-resistant Plasmodium falciparum Dd2 infected in erythrocytes assessed as parasite growth inhibition after 72 hrs by SYBR green I staining-based fluorescence assay; format: functional, organism-based; conditions: Dd2, 72 h
# [31] = AUC in BALB/c mouse at 23 mg/kg, iv after 1 to 24 hrs by LC-MS/MS analysis; format: ADME, organism-based; parameters: dose 23 mg/kg, route intravenous; conditions: plasma; method in brief: as §3
# Liver microsomes [32] = test: Metabolic stability in human liver microsomes assessed as formation of metabolite M4 at 10 uM by LC-MS analysis in presence of NADPH and absence of UDPGA; format: ADME, Microsome; method in brief: as §2
# [33] = Metabolic stability in human Liver S9 fraction assessed as formation of metabolite M5 at 10 uM by LC-MS analysis in presence of UDPGA; format: ADME, subcellular; conditions: s9, 10 µM; method in brief: as §2
# Serum = test: Metabolic stability in mouse serum at 150 uM after 24 hrs by HPLC analysis; format: ADME, cell-free
# Method in brief: (§5)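 Compound incubated in mouse serum at 37 °C. Remaining compound measured at 24 h and 48 h.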
# Plasmodium yoelii = test: Antimalarial activity against Plasmodium yoelii infected in Swiss Webster mouse assessed as decrease in parasite load at 10 mg/kg, ip qd administered on day 2 to 5 by Hoechst 33342 staining-based FACS analysis relative to control; format: functional; parameters: scale not given: the % may be the effect or the level left; conditions: route intraperitoneal
# Method in brief: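 Mice infected with Plasmodium yoelii, dosed once daily at 5 or 10 mg/kg. Vehicle-only injected mice served as controls. Parasitemia was measured by FACS, including 24 h after the first dose, after the second dose, and at the end of the four-day trial.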
# [34] = Metabolic stability in human liver cytosolic subcellular fraction at 10 uM after 4 hrs by LC-MS analysis; format: ADME; conditions: cytosol
# Liver microsomes [35] = test: Metabolic stability in human liver microsomes assessed as formation of metabolite M1 at 10 uM by LC-MS analysis in presence of NADPH and absence of UDPGA; format: ADME, Microsome; method in brief: as §2
# [36] = Drug degradation in mouse serum at 150 uM after 48 hrs by HPLC analysis; format: ADME, cell-free; conditions: read-out: Drug degradation; method in brief: as §5
# Liver microsomes [37] = test: Intrinsic clearance in human liver microsomes at 10 uM after 24 hrs by LC-MS analysis in absence of UDPGA; format: ADME, Microsome; method in brief: as §1
# Plasmodium falciparum [38] = test: Antiplasmodial activity against ring stage of chloroquine-sensitive Plasmodium falciparum MRC-02 infected in human erythrocytes assessed as parasite growth inhibition after 24 hrs by Giemsa staining method; format: functional, organism-based; conditions: MRC-02, 24 h
# Plasmodium falciparum [39] = test: Antiplasmodial activity against chloroquine-sensitive Plasmodium falciparum MRC-02 assessed as suppression of parasitemia at 50 mg/kg, po by in vivo model study; format: functional
# [40] = Apparent clearance in Swiss mouse at 50 mg/kg, ip after 1 to 24 hrs by LC-MS/MS analysis; format: ADME, organism-based; parameters: dose 50 mg/kg, route intraperitoneal; conditions: in vivo, read-out: CL(app)
# Plasmodium berghei = test: Antimalarial activity against Plasmodium berghei ANKA infected in NMRI mouse assessed as reduction of parasitemia at 10 mg/kg, po qd administered 3 days by flow cytometric analysis; format: functional; parameters: scale not given: the % may be the effect or the level left
compound,measurement,setting,value
CC1=C2Cc3cc(ccc3O)C(=O)O[C@H](C(C)(C)Br)CC[C@](C)(O)[C@H](Br)CC[C@]2(C)[C@@H](Br)CC1,"metabolised at 24 h, 10 µM",[1],55%
same,Drug metabolism,[2],21%
same,"remaining at 24 h, 10 µM",[3],15.3%
same,Stability,Liver microsomes [4],Unstable
same,ka,Mus musculus [5],0.24 h⁻¹
same,Vd,[6],0.95 L/kg
same,t1/2,[7],9.5 h
same,Stability,Liver microsomes [8],Unstable
same,Stability,Liver microsomes [9],Stable
same,IC50,Plasmodium falciparum [10],499 nM
same,Stability,[11],Unstable
same,Stability,Liver [12],Stable
same,t1/2,Liver microsomes [13],6.6 h
same,Stability,[14],Unstable
same,Stability,[15],Unstable
same,Cmax,[16],5800 ng/mL
same,clearance,[17],16 mL/min/kg
same,"metabolised at 24 h, 10 µM",[18],61%
same,k el,[19],0.000258 s⁻¹
same,Stability,Liver microsomes [20],Unstable
same,t1/2,Liver microsomes [21],14 h
same,Stability,[22],Unstable
same,Activity,Mus musculus [23],Non-toxic
same,C0,[24],24000 ng/mL
same,Tmax,[25],1.5 h
same,AUC,[26],20000 ng·h/mL
same,Stability,[27],Stable
same,t1/2,Liver [28],20 h
same,half-life,[29],0.75 h
same,IC50,Plasmodium falciparum [30],377 nM
same,AUC,[31],26000 ng·h/mL
same,Stability,Liver microsomes [32],Unstable
same,Stability,[33],Unstable
same,Stability,Serum,Stable
same,Activity,Plasmodium yoelii,47%
same,Stability,[34],Stable
same,Stability,Liver microsomes [35],Unstable
same,"metabolised at 48 h, 150 µM",[36],27%
same,CLint,Liver microsomes [37],0.72 mL/min/kg
CC(=O)Oc1ccc2cc1CC1=C(C)CC[C@H](Br)[C@@]1(C)CC[C@@H](Br)[C@@](C)(O)CC[C@@H](C(C)(C)Br)OC2=O,IC50,Plasmodium falciparum [10],241 nM
CC(=O)OC[C@@H]1CC[C@]2(C)C(C)=CC(=O)C[C@H]2[C@]1(C)CCC1=CCOC1=O,IC50,Plasmodium falciparum [38],8800 nM
same,Activity,Plasmodium falciparum [39],45%
CCN(CC)CCCC(C)Nc1ccnc2cc(Cl)ccc12 (centres undefined) [CHLOROQUINE],CL/F,[40],17 mL/min/kg
C[C@H]1Cc2c([nH]c3cc(Cl)c(F)cc23)[C@@]2(N1)C(=O)Nc1ccc(Cl)cc12 [CIPARGAMIN],Activity,Plasmodium berghei,99%
